Assay [1] deals with GC3/MTK-. Kind of assay: Inhibition of GC3/M TK- (human adenocarcinoma) cell growth in vitro. The assay is classed as functional, cell-based. A digest of the protocol:
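Thymidine kinase-deficient human adenocarcinoma GC3/M TK- cells seeded at 10 000 cells/well in RPMI-1640 with 10% fetal calf serum and 0.5% DMSO. Compound given as nine 2-fold serial dilutions over a 5 day incubation, then 4 h MTT and spectrophotometric formazan read after DMSO dissolution. IC50 from semilog plots of the mean of four growth assessments relative to control cultures.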

The test system of assay [2] is L1210. Kind of assay: Inhibition of murine L1210 cell line tissue culture growth. The class given is functional, cell-based. Particulars: Mus musculus. A digest of the protocol: (§1)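 Murine L1210 leukemia cells seeded at 1000 cells/well in RPMI-1640 containing 5% fetal calf serum and 0.5% DMSO, exposed to nine 2-fold serial dilutions for 3 days. Growth was read by MTT (4 h), with formazan dissolved in DMSO and measured spectrophotometrically. IC50 comes from semilog concentration plots of the mean of four assessments per dilution versus control growth.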

The test system of assay [3] is CCRF-CEM. Briefly: (§2) Inhibition of CCRF-CEM (human leukemia) cell growth in vitro. The class given is functional, cell-based. A digest of the protocol: (§3)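 MTT colorimetric growth assay (modified Mosmann) in CCRF-CEM human leukemia cells seeded at 10 000 cells/well in RPMI-1640 with 5% fetal calf serum and 0.5% DMSO. Nine 2-fold serial dilutions of compound, 5 day incubation, then 4 h MTT and formazan dissolved in DMSO for spectrophotometric reading. IC50 taken from semilog plots of the mean of four growth assessments per dilution relative to control cultures.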

In assay [4] the target is Thymidylate synthase (Escherichia coli) (UniProt C3SWJ7).
Chain of Thymidylate synthase (Escherichia coli) (C3SWJ7 1-264): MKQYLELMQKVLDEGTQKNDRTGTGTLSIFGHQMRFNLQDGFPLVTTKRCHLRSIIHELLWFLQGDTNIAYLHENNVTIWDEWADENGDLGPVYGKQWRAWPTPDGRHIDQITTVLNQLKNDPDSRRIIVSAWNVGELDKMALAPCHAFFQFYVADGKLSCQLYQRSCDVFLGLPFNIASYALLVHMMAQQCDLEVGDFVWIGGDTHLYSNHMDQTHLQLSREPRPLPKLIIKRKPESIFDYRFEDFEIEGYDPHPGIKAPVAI
Assay [5] has the same target. This is another data set of the same source.
Assay [6] deals with Thymidylate synthase (Homo sapiens) (UniProt P04818).
Chain of Thymidylate synthase (Homo sapiens) (P04818 2-313 limits assumed): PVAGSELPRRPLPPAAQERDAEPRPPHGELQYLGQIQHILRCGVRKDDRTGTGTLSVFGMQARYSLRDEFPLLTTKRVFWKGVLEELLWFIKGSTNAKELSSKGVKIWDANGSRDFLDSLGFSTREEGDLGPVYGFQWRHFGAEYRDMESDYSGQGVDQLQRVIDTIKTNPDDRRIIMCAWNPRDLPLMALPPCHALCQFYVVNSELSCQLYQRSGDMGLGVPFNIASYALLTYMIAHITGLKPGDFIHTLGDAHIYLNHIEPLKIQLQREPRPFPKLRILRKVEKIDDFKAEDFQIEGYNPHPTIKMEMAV
Assay [7] has the same target. The source holds these as a separate data set.
Assay [8] relates to CCRF-CEM. Kind of assay: Activity for growth inhibition in tissue culture of human leukemias (CCRF-CEM). value in parenthesis indicates % inhibition. The class given is functional, cell-based.
For assay [9], the system named is GC3/MTK-. Briefly: (§4) Inhibitory activity of compound against growth of thymidine kinase-deficient human adenocarcinoma cell line (GC3/M TK-) in tissue culture. The class given is functional. Further details: concentration or dose not given beside the values. A digest of the protocol: (§5)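 MTT colorimetric growth assay in the thymidine kinase-deficient human adenocarcinoma line. Seeded at 10 000 cells/well in RPMI-1640 with 10% fetal calf serum and 0.5% DMSO. Nine 2-fold serial dilutions of compound, 5 day incubation, then 4 h MTT. Formazan dissolved in DMSO and read spectrophotometrically. IC50 taken from semilog plots of the mean of four growth assessments per dilution, relative to control cultures.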

For assay [10], the system named is CCRF-CEM. The description is as §2. The class given is functional. Further details: concentration or dose not given beside the values. A digest of the protocol: as §3
For assay [11], the system named is L1210. Briefly: Inhibition of L1210 (murine leukemia) cell growth in vitro. The assay is classed as functional, Mus musculus. Further details: concentration or dose not given beside the values. A digest of the protocol: as §1
The test system of assay [12] is GC3/MTK-. Briefly: Activity for growth inhibition in tissue culture of thymidine kinase-deficient human adenocarcinoma cell line (GC3/M TK-)value in parenthesis indicates % inhibition. The class given is functional, cell-based.
For assay [13], the system named is GC3/MTK-. The assay is described as §4. The class given is functional. A digest of the protocol:
as §5

In assay [14] the test system is CCRF-CEM. Briefly: Inhibitory activity of compound against growth of human leukemias (CCRF-CEM) cell lne in tissue culture. The class given is functional. A digest of the protocol:
as §3

The term IC50 denotes the concentration that inhibits the measured activity by half. The Inhibition is the relative decrease from the control value, in per cent.

As to `C#CCN(Cc1ccc2nc(C)nc(O)c2c1)c1ccc(S(=O)(=O)N2CCOCC2)cc1`, the figures for the IC50 in assay [1], in assay [2] and in [3] were 5.2 µM, 3.1 µM and 4.5 µM, respectively. The Kii in assay [4] was 0.15 µM; in [7], 0.091 µM. Further, the Kis worked out at 0.039 µM in assay [5] and 0.045 µM in [6].

For `C#CCN(Cc1ccc2nc(C)nc(O)c2c1)c1ccc(S(=O)(=O)NCC(=O)O)c(C(F)(F)F)c1`, the IC50 is greater than 77 µM in assay [8], greater than 77 µM in assay [1] and greater than 75 µM in [2]. In [9], this compound showed an Inhibition of 28%. In addition, the figures for the Kii in [4] and in assay [7] were 0.015 µM and 0.019 µM, respectively. Further, the values for the Kis in assay [5] and in assay [6] were 0.0059 µM and 0.0096 µM, respectively.

For the compound `C#CCN(Cc1ccc2nc(C)nc(O)c2c1)c1ccc([N+](=O)[O-])c(C(F)(F)F)c1`, the figures for the IC50 in [2] and in [3] were 5 µM and 10.5 µM, respectively. For the same compound, the Kii was 0.073 µM in assay [4] and 0.15 µM in assay [7]. For the same compound, the Kis in [5] was found to be 0.038 µM; in [6] it was 0.074 µM.

`C#CCN(Cc1ccc2nc(C)nc(O)c2c1)c1cccc(I)c1`: the IC50 in [8], in [1] and in [2] was greater than 5.3 µM in each case. Besides, the Inhibition is given as 10% in assay [10] and 35% in assay [9]. In addition, the Kii was found to be 1.4 µM in assay [4] and 0.44 µM in assay [7]. Moreover, the Kis turned out to be 0.33 µM in assay [5] and 0.16 µM in [6].

Compound `C#CCN(Cc1ccc2nc(C)nc(O)c2c1)c1ccc(C#N)c(C(F)(F)F)c1` came in with an IC50 in [2] greater than 2.8 µM. The same compound registered an Inhibition in assay [11] greater than 15%. The Kii in assay [4] was determined as 0.047 µM; in assay [7] it was 0.14 µM. Moreover, the results for the Kis in assay [5] and in assay [6] were 0.015 µM and 0.081 µM, respectively.

On to `C#CCN(Cc1ccc2nc(C)nc(O)c2c1)c1cccc(Br)c1`, for which the Inhibition in [10] is recorded as 20%. Besides, the IC50 was 5.3 µM in assay [1], 1.8 µM in assay [2] and greater than 5.7 µM in assay [3]. Further, the Kii in [4] worked out at 3.3 µM; in assay [7] it was 0.84 µM. Moreover, the Kis was determined as 0.92 µM in assay [5] and 0.65 µM in assay [6].

As for `C#CCN(Cc1ccc2nc(C)nc(O)c2c1)c1cccc(CC)c1`, the half-inhibitory concentration (IC50) in assay [8], in assay [12] and in assay [2] was greater than 5 µM in each case. The Inhibition is given as 26% in [10], 20% in assay [13] and 25% in [11]. Also, the Kii was 24 µM in [4] and 3.8 µM in assay [7]. In addition, the Kis was determined as 5 µM in assay [5] and 2.7 µM in assay [6].

As for `C#CCN(Cc1ccc2nc(C)nc(O)c2c1)c1ccccc1`, the figures for the Inhibition in [14], in [13] and in assay [11] were 29%, 24% and 35%, respectively. In addition, the results for the IC50 in assay [1], in [2] and in assay [3] were greater than 10.7 µM, greater than 6.5 µM and greater than 10.7 µM, respectively.

`C#CCN(Cc1ccc2nc(C)nc(O)c2c1)c1ccc(S(N)(=O)=O)cc1`: the results for the half-maximal inhibitory concentration (IC50) in assay [1], in assay [2] and in [3] were greater than 26 µM, 20 µM and greater than 26 µM, respectively. Besides, the Kii in assay [4] is 0.41 µM; in [7], 0.084 µM. Besides, the Kis turned out to be 0.1 µM in assay [5] and 0.064 µM in [6].

`Cc1nc(O)c2cc(CNc3ccc(S(=O)(=O)c4ccccc4)cc3)ccc2n1`: the figures for the Inhibition in assay [10], in [9] and in assay [11] were 33%, 10% and 40%, respectively. The IC50 in [1], in assay [2] and in assay [3] was greater than 14.7 µM throughout. Moreover, the results for the Kii in assay [4] and in assay [7] were 17 µM and 2.2 µM, respectively. The Kis in [5] worked out at 2 µM; in [6] it was 1 µM.

On to `C#CCN(Cc1ccc2nc(C)nc(O)c2c1)c1ccc([S+]([O-])c2ccccc2)cc1` (stereo not given), for which the values for the IC50 in assay [1], in [2] and in assay [3] were 3.9 µM, 1.7 µM and 4.5 µM, respectively. The results for the Kii in assay [4] and in assay [7] were 0.55 µM and 0.11 µM, respectively. Moreover, the Kis in assay [5] is 0.16 µM; in assay [6], 0.061 µM.

`C#CCN(Cc1ccc2nc(C)nc(O)c2c1)c1ccc([N+](=O)[O-])cc1` yielded an Inhibition in assay [10] of 8%. Besides, the figures for the IC50 in [1], in [2] and in assay [3] were greater than 4.8 µM, 4.7 µM and greater than 4.8 µM, respectively. Besides, the results for the Kii in assay [4] and in assay [7] were 0.17 µM and 0.098 µM, respectively. Moreover, the figures for the Kis in [5] and in [6] were 0.068 µM and 0.056 µM, respectively.

For `CCN(Cc1ccc2nc(C)nc(O)c2c1)c1ccc(S(=O)(=O)c2ccccc2)cc1`, the results for the IC50 in assay [1], in [2] and in assay [3] were 2.6 µM, 0.66 µM and 2.7 µM, respectively. The Kii in assay [4] turned out to be 0.24 µM; in [7], 0.13 µM. Moreover, the figures for the Kis in [5] and in [6] were 0.077 µM and 0.034 µM, respectively.

Consider `C#CCN(Cc1ccc2nc(C)nc(O)c2c1)c1cccc(C#C)c1`, for which the IC50 in assay [8] and in [2] was greater than 2.4 µM each time. Further, the Inhibition is on record as 15% in assay [10] and 5% in assay [11]. Moreover, the Kii in assay [4] was 2.7 µM; in assay [7], 0.68 µM. In addition, the Kis in assay [5] came out at 0.86 µM; in assay [6] it was 0.41 µM.

`Cc1nc(O)c2cc(CN(C)c3ccc(Cc4ccccc4)cc3)ccc2n1`: the IC50 is greater than 5 µM in assay [12], 2.8 µM in [2] and 3.4 µM in assay [3]. In addition, the Kii in [4] and in [7] was greater than 1 µM in each case. The Kis in assay [5] and in [6] was greater than 1 µM throughout.

Regarding `C#CCN(Cc1ccc2nc(C)nc(O)c2c1)c1ccc(S(=O)(=O)c2ccccc2)cc1`, the IC50 in [1] worked out at 1.76 µM; in assay [2], 0.86 µM; in [3] it was 1.44 µM.

`C#CCN(Cc1ccc2nc(C)nc(O)c2c1)c1ccc(S(=O)(=O)C(F)(F)F)cc1`: the IC50 in assay [8], in assay [12] and in assay [2] was greater than 2.75 µM throughout. The compound further displayed an Inhibition in assay [11] of 45%. For the same compound, the results for the Kii in [4] and in assay [7] were 0.064 µM and 0.028 µM, respectively. The Kis in assay [5] came to 0.042 µM; in assay [6], 0.021 µM.

Consider `C#CCN(Cc1ccc2nc(C)nc(O)c2c1)c1ccc(S(=O)(=O)N2CCNCC2)cc1`, for which the IC50 was greater than 50 µM in assay [12], greater than 50 µM in assay [2] and 48 µM in assay [3]. Moreover, the Inhibition in assay [9] and in assay [11] was 47% in each case. The Kii in assay [4] is 0.28 µM; in [7] it was 0.071 µM. Also, the Kis in [5] was 0.1 µM; in assay [6], 0.063 µM.

In assay [10], `C#CCN(Cc1ccc2nc(C)nc(S)c2c1)c1cccc(C(F)(F)F)c1` gave an Inhibition of 30%. For the same compound, the IC50 in assay [12], in assay [2] and in assay [3] was greater than 5.6 µM each time. For the same compound, the figures for the Kii in [4] and in assay [7] were 0.36 µM and 2.3 µM, respectively. The Kis in [5] came to 0.18 µM; in assay [6], 1.3 µM.

Turning to `CCN(Cc1ccc2nc(C)nc(O)c2c1)c1ccc(C(=O)C(F)(F)F)cc1`, the Inhibition in [10] and in assay [9] was 10% in each case. For the same compound, the IC50 in assay [1] was greater than 4 µM; in assay [2], 3.4 µM; in assay [3] it was greater than 4 µM. For the same compound, the Kii in assay [4] was determined as 1 µM; in assay [7], 0.49 µM. Moreover, the Kis in assay [5] is 0.18 µM; in [6], 0.13 µM.

Turning to `C#CCN(Cc1ccc2[nH]c(N)nc(=O)c2c1)c1ccc(C(=O)NC(CCC(=O)O)C(=O)O)cc1` (stereo not given), the IC50 came to 2.13 µM in [1] and 1.57 µM in [2].

Consider `C#CCN(Cc1ccc2nc(C)nc(O)c2c1)c1cccc(C(C)O)c1` (stereo not given), for which the IC50 in assay [8] is greater than 49 µM; in [1], 49 µM; in assay [2], greater than 49 µM. The figures for the Inhibition in assay [10] and in [11] were 33% and 35%, respectively. In addition, the Kii in [4] stood at 8.3 µM; in assay [7] it was 3.6 µM. Besides, the Kis in [5] is 2.4 µM; in [6], 1.7 µM.

The compound `C#CCN(Cc1ccc2nc(C)nc(O)c2c1)c1ccc(C(=O)c2ccccc2)cc1` displayed an Inhibition in assay [10] of 40%. In addition, the results for the IC50 in [1], in assay [2] and in assay [3] were 6.2 µM, 7.7 µM and greater than 7.7 µM, respectively. For the same compound, the Kii in assay [4] is 0.47 µM; in assay [7], 0.16 µM. Also, the Kis in [5] was 0.094 µM; in assay [6] it was 0.11 µM.
